Screening data: PubChem, The Scripps Research Institute Molecular Screening Center
OXTR agonist: human OXTR agonists, primary screen, fluorescence, CHO-OTR cells, Fluo-8 calcium; Oxytocin receptor (Homo sapiens), P30559; Fluo-8 calcium fluorescence; normalized: DMSO 0%, oxytocin 100%; activation, % at 3 µM; 0.32% of 320,000 active;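 active = activation above the mean of all tested compounds plus 3 SD, cutoff set per screening run, cut at about 20% in these data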;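 also: peak over basal fluorescence ratio from a 100 s FLIPR kinetic read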
V1R ag counter: agonists of human V1a receptor, primary screen, counter-screen for OXTR agonist project, fluorescence, CHO-V1R cells; Vasopressin V1a receptor (Homo sapiens), P37288; Fluo-8 calcium fluorescence, agonist mode; 0% DMSO, 100% 3 nM vasopressin; activation, % at 3 µM; 0.25% of 320,000 active; AID 2797, 2010;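 active = activation above the mean activation of all tested compounds plus 3 SD, per screening run, cut at about 20% in these data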;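 also: signal is peak over basal fluorescence ratio across a 100 second FLIPR read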
Target sequence (P37288 whole entry, looked up): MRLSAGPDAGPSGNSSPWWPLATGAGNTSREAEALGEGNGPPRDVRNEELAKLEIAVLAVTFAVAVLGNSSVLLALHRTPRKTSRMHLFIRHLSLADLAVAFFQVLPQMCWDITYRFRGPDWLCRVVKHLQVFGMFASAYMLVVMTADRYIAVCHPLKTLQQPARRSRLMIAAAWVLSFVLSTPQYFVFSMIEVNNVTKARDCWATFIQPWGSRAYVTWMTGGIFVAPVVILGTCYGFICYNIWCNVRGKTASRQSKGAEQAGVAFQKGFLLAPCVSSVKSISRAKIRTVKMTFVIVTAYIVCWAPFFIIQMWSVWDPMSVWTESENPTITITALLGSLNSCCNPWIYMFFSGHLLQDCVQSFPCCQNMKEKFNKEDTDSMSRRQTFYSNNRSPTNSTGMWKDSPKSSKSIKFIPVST
OXTR potentiator: human OXTR potentiators, primary screen, fluorescence, CHO-OTR cells, Fluo-8 calcium; Oxytocin receptor (Homo sapiens), P30559; AID 2445, 2010; Fluo-8 calcium fluorescence, potentiator mode; 0% = oxytocin EC15, 100% = EC100; 0.061% of 320,000 active; activation, % at 3 µM;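 active = activation above that plate's cutoff, the mean activation of tested compounds plus 3 SD, cut at about 6.6% in these data, passing the limit was not always enough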;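 also: 100% uses oxytocin at 75 nM as the full agonist control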
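Assay system: CHO cell line stably expressing human OTR. Reagent: EC15 oxytocin agonist. Dosing: single dose, 3.0 µM nominal final compound concentration. Timing: compound 6 min at room temperature before oxytocin, 100 s read. Signal: kinetic Fluo-8 calcium fluorescence. Controls: oxytocin EC15 low and EC100 high.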
TRPML3 agonist: human TRPML3 channel agonists, primary screen, cell-based, HEK293 TRPML3-YFP, Fluo-8 calcium fluorescence, 3 µM; AID 1448, 2008; 100% = the carbachol control signal; Mucolipin-3 (Homo sapiens), Q8TDD5; activation, % at 3 µM; 0.29% of 220,000 active;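 active = activation above its plate's cutoff, the mean activation of the plate's test wells plus 3 SD, cut at about 12% in these data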;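 also: 0% = DMSO only wells and 100% = carbachol wells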
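Test system: HEK293 cells stably carrying human TRPML3-YFP; Doses: single dose, 3 µM final nominal compound, 0.3% DMSO final; Schedule: dye loading 1 h 37 °C then 30 min ambient, 125 s read; Technique: Fluo-8 calcium fluorescence; Benchmarks: high control carbachol 87 µM, low control DMSO.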
zfTRPN1 agonist: zebrafish TRPN1 channel agonists, primary screen, cell-based, HEK293, calcium fluorescence; HEK293 zebrafish TRPN1-YFP, Fluo-8 calcium fluorescence; 100% = response to 87 µM carbachol; AID 1424, 2008; 0.18% of 220,000 active; activation, % at 3 µM;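 active = activation above its plate's cutoff, the mean activation of test wells on that plate plus 3 SD, cut at about 19% in these data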;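 also: 0% = DMSO alone and 100% = 87 µM carbachol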
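System: zebrafish TRPN1-YFP in HEK293 cells / Dosing: 3 µM single point / Timing: dye loading 1 h at 37 °C, then 30 min room temperature / Signal: Fluo-8 calcium fluorescence, excitation 470-495 nm, emission 515-575 nm / Read-out basis: percent activation from peak over basal fluorescence ratio, control-normalized / Control set: high carbachol 87 µM, low DMSO alone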
TRPN1 ag 2: zebrafish TRPN1 channel agonists, counter-screen for TRPML3 agonist project, cell-based, HEK293 TRPN1-YFP, Fluo-8 calcium; AID 1525, 2009; activation, % at 3 µM; shares compounds with TRPML3 agonist; Fluo-8 calcium fluorescence; scaled: carbachol wells 100%, DMSO wells 0%; 10% of 310 active;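 active = mean activation over replicates above a set limit taken from the earlier TRPN1 channel primary screen, cut at about 19% in these data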;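 also: 100% = carbachol and 0% = 0.3% DMSO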
TRPML3 confirm: human TRPML3 channel agonists, confirmation, cell-based, HEK293 TRPML3-YFP, Fluo-8 calcium, triplicate. activation, % at 3 µM. shares compounds with TRPML3 agonist. AID 1526, 2009. 80% of 310 active. Fluo-8 calcium fluorescence; 100% set by carbachol, 0% by DMSO;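 active = activation above a set limit derived from the earlier primary screen, cut at about 12% in these data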
* marks the source's active call; other numbers are inactive results. An excerpt weighted towards active compounds, which were near 0.59% of everything screened.

How did COc1ccccc1-c1ccc(/C=C2\C=CC(=O)O2)o1 do in these assays?
OXTR agonist: 50*; V1R ag counter: 44*; OXTR potentiator: -20; TRPML3 agonist: 14*; zfTRPN1 agonist: 17; TRPN1 ag 2: 21*; TRPML3 confirm: 13*

What do the screens show for `CC(=Nc1ccccc1O)c1sc2ccccc2c1O`?
OXTR agonist: 27*; V1R ag counter: 31*; OXTR potentiator: -9; TRPML3 agonist: 12*; zfTRPN1 agonist: 16; TRPN1 ag 2: 21*; TRPML3 confirm: 9

Results for COC(=O)c1ccc(NC(=O)COC(=O)COc2cccc3c2OC(C)(C)C3)cc1 ?
OXTR agonist: 5; V1R ag counter: 4; OXTR potentiator: -8

What do the screens show for `Cc1cc(C(C)c2ccccc2)c(O)c(CN2CCOCC2)c1C` (centres undefined)?
OXTR agonist: -3; V1R ag counter: -2; OXTR potentiator: -18; TRPML3 agonist: 16*; zfTRPN1 agonist: 0; TRPN1 ag 2: -2; TRPML3 confirm: 33*

How did CN(C)c1ccc(/C=N/NC(=O)CCCO)cc1 do in these assays?
OXTR agonist: 0; V1R ag counter: 1; OXTR potentiator: -7; TRPML3 agonist: 1; zfTRPN1 agonist: 2

What do the screens show for `CC(C)c1c(C(=O)N/N=C/c2cccnc2)nnn1-c1nonc1N`?
OXTR agonist: 0; V1R ag counter: 0; OXTR potentiator: -10

How did COCC(=O)Nc1ncc(S(=O)(=O)c2ccc([N+](=O)[O-])cc2)s1 do in these assays?
OXTR agonist: 5; V1R ag counter: 4; OXTR potentiator: -3; TRPML3 agonist: 1; zfTRPN1 agonist: 2

How did O=C1c2ccccc2-c2onc3c(Oc4ccccc4)cc(O)c1c23 do in these assays?
TRPML3 agonist: 1; zfTRPN1 agonist: 0

What do the screens show for `CC1CCN(C(=O)COC(=O)C2CCN(S(=O)(=O)c3ccc(Cl)c(C(F)(F)F)c3)CC2)CC1`?
OXTR agonist: 1; V1R ag counter: 3; OXTR potentiator: -10

Results for Cc1ccc(S(=O)(=O)N2CCN(C)CC2)c(C)c1N(C)S(=O)(=O)c1ccc(Cl)cc1 ?
OXTR agonist: 10; V1R ag counter: 4; OXTR potentiator: -14; TRPML3 agonist: 77*; zfTRPN1 agonist: 1; TRPN1 ag 2: 5; TRPML3 confirm: 58*

Results for COc1ccc(S(=O)(=O)N(CC(=O)N2CCOCC2)c2cc(Cl)ccc2OC)cc1OC ?
OXTR agonist: 0; V1R ag counter: 1; OXTR potentiator: -8; TRPML3 agonist: 45*; zfTRPN1 agonist: 3; TRPN1 ag 2: 2; TRPML3 confirm: 42*

What do the screens show for `CC(C)=NOC(=O)c1c(C)noc1-c1snnc1C`?
OXTR agonist: 0; V1R ag counter: 1; OXTR potentiator: 0; TRPML3 agonist: 1; zfTRPN1 agonist: 1

Results for Cc1ccc(S(=O)(=O)N(C)CC(=O)O/N=C(\N)c2cccc([N+](=O)[O-])c2)cc1 ?
OXTR agonist: 3; V1R ag counter: 5; OXTR potentiator: -21; TRPML3 agonist: 62*; zfTRPN1 agonist: -1; TRPN1 ag 2: 0; TRPML3 confirm: 48*
